HIV Rev-RRE inh: disrupts HIV-1 Rev binding to RRE RNA. P05866. Rev peptide-RRE RNA binding, FRET. hit rate 0.79% among 97,000. AID 704. inhibition, % at 8 µM;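 active = inhibition above the screen-wide mean plus 3 SD, cut at about 35% in these data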
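Test system – labelled RRE RNA duplex and labelled Rev peptide · Reagent – labelled Rev peptide · Doses – one concentration, 8 µM nominal · Incubation – 5 + 15 min at 25 °C · Signal – FRET fluorescence readout · Read-out basis – % inhibition of FRET ratio versus controls · Control set – DMSO wells as 0% and neomycin B wells as 100% inhibition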
PLK1 inh: PLK1 (human) kinase inhibition; recombinant PLK1 kinase, TR-FRET peptide phosphorylation; inhibition, % at 10 µM; AID 619; hit rate 0.53% among 97,000; P53350;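 active = inhibition of 50% or more in the single-concentration screen; inactive = inhibition below 50%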
PLK1 PBD inh: inhibitors of human Plk1 polo box domain binding. inhibition, %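 (tested at about 20 µM)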. AID 693. Plk1 PBD phosphopeptide binding, fluorescence polarization. hit rate 0.13% among 97,000. P53350; in the data active = inhibition above about 34%, passing the limit was not always enough
EphB4 ephrin blk: antagonists of human EphB4-ephrin-B2 interaction; P54760; EphB4 LBD / TNYL-RAW-Alexa532 peptide, fluorescence polarization; inhibition, % at 7 µM; hit rate 0.15% among 97,000; AID 720;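 active = inhibition above the screen-wide mean inhibition plus 3 SD, cut at about 15% in these data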
FAK inh: blocks human focal adhesion kinase activity; inhibition, %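 (tested at 7 µM)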; AID 727; biochemical FAK kinase activity assay; hit rate 0.84% among 97,000; Q05397; in the data active = inhibition above about 19%
Cav3 T inh: human Cav3.2 channel inhibition, primary screen. Cav3.2-expressing cells, Fluo-4 calcium fluorescence FDSS; hits give low values. hit rate 4% among 100,000. B-score at 10 µM. AID 449739;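 active = single-dose well whose peak fluorescence ratio is a statistical outlier from its plate by either plate-standardised score or position-corrected B-score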
A number is an active result; 0 = inactive; - = no result shown; [ ] = remark or other dose. The list is not random: actives were taken first. Their share in the collection is about 5.3%.

SMILES	HIV Rev-RRE inh	PLK1 inh	PLK1 PBD inh	EphB4 ephrin blk	FAK inh	Cav3 T inh
CCOc1cccc(CNn2cnnc2)c1OCc1ccccc1Cl	0	0	0	0	0	0
NC(=O)c1oc2ccc(Cl)cc2c1NC(=O)CN1CCOCC1	0	0	0	0	0	0
Cc1ccc(S(=O)(=O)Oc2ccccc2/C=N/NC(=O)c2c(Cl)cnn2C)cc1	0	0	0	0	0	-8.9
CCCNC(=O)C1(CC2CC(c3ccccc3)=NO2)CCN(C(=O)Cc2ccc(F)cc2)CC1 (centres undefined)	-	-	-	-	-	0
Cc1ccc(S(=O)(=O)C(C#N)c2nc3ccccc3nc2N2CC(C)OC(C)C2)cc1C (centres undefined)	0	0	0	0	0	-4.2
Cc1ccc(-c2nc3cccnc3o2)cc1NC(=O)COc1ccc(C(C)(C)C)cc1	0	0	0	82.2[fluorescence artefact?]	0	0
CC(=O)c1ccc(-n2nnnc2SCC(=O)N2CCc3ccccc3C2)cc1	0	0	0	18.4	0	0
Cc1nc2ccccc2n2c(O)c(CC(=O)O)cc12	-	-	-	-	-	-6.3
O=C1OCC(CO)(CO)N=C1NNc1ccccc1Cl	0	0	0	0	0	0
O=C(O)CCn1c(SCc2ccccc2)nc2ccccc21	0	0	0	0	0	0
O=C1S/C(=C\c2ccc(N3CCOCC3)o2)C(=O)N1Cc1c(F)cccc1Cl	121[fluorescence artefact?]	0	0	0	0	-5.7
CCCC(C(=O)NCc1ccco1)N(C(=O)CNS(=O)(=O)c1ccc(Cl)cc1)C1CCCC1 (centres undefined)	0	0	0	0	0	-8.4
Cc1ccc(S(=O)(=O)c2c(N)n(/N=C/c3ccco3)c3nc4ccccc4nc23)cc1	0	0	0	0	0	0
CCN(CC)C(=O)C1CC(c2ccc(OC)cc2)=NO1 (centres undefined)	0	0	0	0	0	-4.34
CCCOc1ccc(-c2nnn(CC(=O)c3c[nH]c4ccccc34)n2)cc1	0	0	0	0	0	0
Cc1ccccc1N(CC(=O)N/N=C/c1ccc(F)cc1)C(=O)c1ccccc1	0	0	0	0	0	-5.6
CC1=NN(/C(=N\c2nnc(C)s2)Nc2ccccc2)[C@H](c2cccc3ccccc23)S1	0	0	0	0	0	0
CC1(OC(=O)c2ccc(Cl)nc2)C(=O)C=C2C=C(c3ccc(C#N)cc3)OC=C2C1=O (centres undefined)	-	-	-	-	-	0
CCN(CC)S(=O)(=O)c1ccc(Cc2ncc(C(F)(F)F)cc2Cl)s1	0	0	0	0	0	-3.7
Cc1cc2cc(CNC(=O)c3ccc(Br)o3)ccc2[nH]1	-	-	-	-	-	-6
COC(=O)CNc1nc(-c2cccnc2)nc2ccccc12	-	-	-	-	-	0
Cc1ccc(N=Nc2c(N)[nH]n3c(=O)cc(-c4ccccc4)nc23)cc1	0	0	0	0	0	-7.46
COc1ccc2c(c1)c(CC(=O)OCC(=O)O)c(C)n2C(=O)c1ccc(Cl)cc1	-	-	-	-	-	0
CC(C)c1ccccc1NC(=S)NN(Cc1ccccc1)c1ccccc1	0	0	0	0	0	-6.9
CCN(CC)CCNC(=O)c1cn(C)c2ccc(S(=O)(=O)N(C)C3CCCCC3)cc2c1=O	0	55	0	0	0	0
SMILES	HIV Rev-RRE inh	PLK1 inh	PLK1 PBD inh	EphB4 ephrin blk	FAK inh	Cav3 T inh
CS(=O)(=O)c1ccc(CNC(=O)C2(C(F)(F)F)C/C(=C\Cc3ccccc3)CCCO2)cc1 (centres undefined)	-	-	-	-	-	0
Cc1cc2oc(=O)cc(CN3CCC(C)CC3)c2cc1Cl	0	0	0	0	0	-9.86
Cc1ccc(CCNC(=O)C2CCCN(C(=O)c3cc4sccc4n3C)C2)cc1 (centres undefined)	0	0	0	0	0	-4.8
O=C(Nc1ccc2c(c1)OCCO2)c1cc2sccc2n1Cc1ccccc1	0	0	0	0	0	-5.6
O=C(CN1c2cccc3cccc(c23)S1(=O)=O)NCc1ccc2c(c1)OCO2	0	0	0	0	0	0
NC(=O)[C@@H]1CCCNc2c(I)cc([N+](=O)[O-])cc2C(=O)N[C@@H](CO)C(=O)NCC(=O)N1	-	-	-	-	-	0
Cc1ccc(OCc2nc(C#N)c(NCc3ccc4c(c3)OCO4)o2)cc1	0	0	0	0	0	-6.55
CCC1(c2cccc(Cl)c2)NC(=O)N(Cc2cc(C(=O)OC)c(C)o2)C1=O (centres undefined)	0	0	0	0	0	-5.5
COc1ccccc1C1CN=NC12CCCc1ccccc1C2=O (centres undefined)	0	0	0	0	0	-4.74
CCCn1c(SCC(=O)Nc2ccccc2-c2ccccc2)nnc1-c1ccoc1C	-	-	-	-	-	-5.9
CCN1CCN(S(=O)(=O)c2cc(OCC(=O)NC3CCCCC3)c(C)cc2Cl)CC1	0	0	0	0	0	0
S=c1sc2c(N3CCOCC3)ncnc2n1-c1ccccc1	0	61.6	0	0	0	0
CN1CCN(c2nc(C#N)cc(-c3ccccc3)n2)CC1	0	0	0	0	0	0
CCN(C(=O)c1ccc(NC(C)=O)cc1)c1ccccc1C	0	0	0	0	0	0
CCOC(=O)C1(C(C)(C)CC)CC(CSc2nc3ccccc3[nH]2)OC1=O (centres undefined)	0	0	0	0	0	-6.8
CCOC(=O)C1=C(C)NC(C)=C(C(=O)OCC)C1c1sccc1C	0	0	0	0	0	0
O=C(CN(C1CCCCC1)S(=O)(=O)c1ccc(F)cc1)Nc1ccc2c(c1)OCO2	0	0	0	0	0	-5.6
CC(C)(C)OC(=O)N1CCN(C(=O)[C@H](Cc2ccc(O)cc2)n2cc(CCO)nn2)CC1	-	-	-	-	-	0
CCN(CC)c1ccc2c(Cl)c(Br)c(=O)oc2c1	0	0	0	0	0	-6.4
FC(F)(F)c1cnc(Sc2nnc(-c3cccs3)n2CC2CCCO2)c(Cl)c1 (centres undefined)	0	0	0	0	0	0
O=C(CN(Cc1ccccc1)S(=O)(=O)c1ccccc1)N/N=C/c1ccccc1[N+](=O)[O-]	0	0	0	0	0	0
CCCCC1=CC2=CC(=O)C(C)(OC(=O)c3cnc4ccccc4n3)C(=O)C2=CO1 (centres undefined)	-	-	-	-	-	0
COc1ccccc1N1CCN(c2nc3ccccc3nc2C(C#N)C(=O)OC(C)C)CC1 (centres undefined)	0	0	0	0	0	-8.5
CC(=O)C(=Nc1ccccc1Cl)NNc1ccc(Cl)cc1	0	0	0	0	0	0
COC(=O)c1ccc(C(=O)OC)c(NC(=O)COC(=O)C2CC2C)c1 (centres undefined)	0	0	0	0	0	0
CCOc1ccc(Cn2nnc(C(=O)NCc3ccc(OC)cc3)c2N)cc1	0	0	0	0	0	-5.2
Cc1ccc(NC(=O)Cn2c(=O)oc3cc(S(=O)(=O)N4CCC(C)CC4)ccc32)cc1C	0	0	0	0	0	-5.9
CCN(CC)C(=O)CC(c1cc(OC)c(OC)c(OC)c1)c1c(OC)cc(OC)c2c(-c3ccccc3)cc(=O)oc12 (centres undefined)	-	-	-	-	-	0
COc1ccc(C2=NOC3(CC(=O)N(c4ccc5ccccc5c4)C3=O)C2)c(OC)c1 (centres undefined)	0	0	0	0	0	0
O=C(Cn1c(=O)oc2cc(S(=O)(=O)N3CCCCCC3)ccc21)NC1CCCCC1	-	0	0	-	-	0

High-throughput results from PubChem.
